Sampled rows, rich in hits. Any-hit rate of the full collection: about 3.1%.
CHO parental Ca = counter-screen: ATP calcium response change in parental CHO cells; parental CHO-K1, ATP-induced calcium, Fluo-8 fluorescence; inhibition, % at 5.6 µM; actives 0.63% (n = 330,000); AID 463079;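 active means inhibition above that plate's mean sample inhibition plus 3 SD, cut at about 26% in these data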;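 further: 0% = ATP-challenged DMSO wells and 100% = DMSO wells without ATP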
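material = parental CHO cells | also added = ATP as calcium-mobilizing challenge | dosing = single point at 5.6 µM | detection = intracellular calcium via Fluo-8 no-wash fluorescent dye | read-out = % inhibition | benchmarks = low control ATP plus DMSO, high control DMSO only | repeats = one well per compound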
OX1R antag-1 = antagonists of human orexin 1 receptor (OX1R) | actives 1.8% (n = 330,000) | inhibition, % at 6.6 µM | O43613 | AID 485270 | OX1R-expressing cells, FRET antagonist read-out; in the data active means inhibition mostly above about 38%, no sharp cut-off; inactive means mostly below about 40%;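 further: 0% = agonist challenge alone and 100% = reference antagonist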
OX1R antag-2 = antagonists of human orexin 1 receptor; O43613; CHO/OX1R cells, Fluo-8 calcium fluorescence, orexin A; inhibition, % at 5 µM; actives 0.43% (n = 330,000);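 active means inhibition above its plate's threshold, mean inhibition of all tested compounds on the plate plus 3 SD, cut at about 37% in these data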;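 further: 0% = orexin A challenge wells and 100% = SB-334867-A antagonist wells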
GPR7 antagonist = antagonists of human GPR7 (neuropeptides B/W receptor 1) | P48145 | actives 1.1% (n = 290,000) | inhibition, % at 4.4 µM | GPR7-expressing cells, fluorescence antagonist assay; in the data active means inhibition above about 16%, passing the limit was not always enough;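 further: cells stimulated with the agonist NPW; 0% = agonist with vehicle and 100% = vehicle without agonist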
Target sequence (P48145 whole entry, looked up): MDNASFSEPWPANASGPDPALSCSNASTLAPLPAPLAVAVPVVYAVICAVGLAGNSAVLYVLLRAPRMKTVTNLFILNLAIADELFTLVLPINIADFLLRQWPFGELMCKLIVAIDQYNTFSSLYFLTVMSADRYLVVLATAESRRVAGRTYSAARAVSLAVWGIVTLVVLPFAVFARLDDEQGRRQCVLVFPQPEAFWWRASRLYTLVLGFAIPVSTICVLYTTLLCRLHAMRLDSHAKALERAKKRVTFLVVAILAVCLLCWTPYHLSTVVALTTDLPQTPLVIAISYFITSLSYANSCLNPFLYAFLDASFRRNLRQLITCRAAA
GalR3 antagonist = blocks the human galanin receptor 3 | O60755 | inhibition, % at 3 µM | HEK293 GalR3-CNG cAMP membrane potential fluorescence; galR3 body fused to GalR1 C-terminus | actives 0.44% (n = 360,000);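 active means inhibition above the screen-wide average plus 3 SD, cut at about 13% in these data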;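 further: forskolin and galanin both at EC90 stimulate the cells; cAMP rise reported by CNG channel membrane potential dye signal; 0% = forskolin plus galanin with DMSO and 100% = forskolin alone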
Target sequence (O60755 1-299 limits assumed): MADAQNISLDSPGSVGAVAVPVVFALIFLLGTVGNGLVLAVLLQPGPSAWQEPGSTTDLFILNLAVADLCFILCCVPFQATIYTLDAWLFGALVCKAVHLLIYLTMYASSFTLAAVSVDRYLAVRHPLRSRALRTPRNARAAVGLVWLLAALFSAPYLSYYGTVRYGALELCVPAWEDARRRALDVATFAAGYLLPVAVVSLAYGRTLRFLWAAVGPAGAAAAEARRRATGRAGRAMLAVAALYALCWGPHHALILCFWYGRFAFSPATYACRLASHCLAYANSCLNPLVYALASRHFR
OX1R Ca confirm = OX1R (human) antagonism, confirmed; inhibition, % at 5 µM; AID 492963; CHO/OX1R cells, orexin A calcium Fluo-8 fluorescence; shares compounds with OX1R antag-2; actives 38% (n = 1,100); in the data active means inhibition above about 29%;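 further: 0% = agonist challenge alone and 100% = reference antagonist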
CHO Ca triplic = counter-screen for OX1R antagonists: effect in parental CHO cells | inhibition, % at 5.6 µM | AID 492965 | parental CHO-K1, ATP-induced calcium, Fluo-8 fluorescence | shares compounds with OX1R antag-2 | actives 9.3% (n = 1,100);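 active means inhibition above a per-plate limit, the mean inhibition of that plate's test compounds plus 3 SD, cut at about 25% in these data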;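 further: 0% = ATP challenge with DMSO and 100% = DMSO without ATP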
Numbers without * were called inactive; · = no result given.

SMILES	CHO parental Ca	OX1R antag-1	OX1R antag-2	GPR7 antagonist	GalR3 antagonist	OX1R Ca confirm	CHO Ca triplic
COc1ccc(S(=O)(=O)N2CCOC2CNC(=O)C(=O)NCc2ccccn2)cc1OC (centres undefined)	·	·	·	·	-3	·	·
Cc1ccc(/C=C2\Sc3ccccc3C2=O)s1	-22	13	30	7	-1	34*	-1
CCOc1ccc(S(=O)(=O)n2cnc3cc(C)c(C)cc32)cc1	1	22	60*	8	-1	-1	59*
Cc1cccc(Nc2ncnc3c2cnn3C)c1	1	4	-1	-3	-5	·	·
O=C(C1=NOC(CNc2ncc(C(F)(F)F)cc2Cl)C1)N1CCOCC1 (centres undefined)	8	10	-12	-18	-4	·	·
CC1(C(=O)NS(=O)(=O)c2cccc(F)c2)CCN1C(=O)c1ccccc1 (centres undefined)	·	·	·	·	-1	·	·
Cc1ccc(C(C)(C)C)cc1S(=O)(=O)Nc1ncnc2sccc12	-27	6	6	·	-5	·	·
CC1(CNC(=O)C(=O)NCC2(C)CO2)CO1 (centres undefined)	·	·	·	·	0	·	·
O=C(NC1C2CC3CC(C2)CC1C3)C1CCCCC1 (centres undefined)	0	-5	-17	-11	-10	·	·
COc1cccc(CNC(=O)C(NS(=O)(=O)c2ccc3c(c2)CCN3C(C)=O)C(C)C)c1 (centres undefined)	-13	18	-24	2	-2	·	·
COc1cc2c(cc1OC)CN(C(=O)Cn1ccccc1=O)CC2	-3	8	51*	0	·	1	-1
CCCCN1C(=O)C(CC(=O)NCCCN(C)C)CC(C(=O)N(C(C)C)C(C)C)=C1C (centres undefined)	·	·	·	·	-2	·	·
O=c1c(-c2ccco2)nc2ccccc2n1C(c1ccccc1)c1nc2ccccc2[nH]1 (centres undefined)	·	·	·	·	-6	·	·
CCN(CC(=O)Nc1cc(S(=O)(=O)N2CCOCC2)ccc1Cl)Cc1ccccc1	-20	20	55*	·	-8	14	4
CC(C)NC(=O)C1CCN(C2CCN(CC3CC=CCC3)CC2)CC1 (centres undefined)	-4	8	76*	1	-6	3	-1
Nc1c(C(O)(C(F)(F)F)C(F)(F)F)cc(C(O)(C(F)(F)F)C(F)(F)F)c2ccccc12	7	25	28	3	·	-6	-1
C[C@@H]1CN([C@H](C)CO)C(=O)c2cc(-c3ccc(C(=O)N(C)C)cc3)cnc2O[C@@H]1CN(C)C(=O)c1cccnc1	·	·	·	·	-5	·	·
CC(C)(CNS(=O)(=O)c1ccc(Br)s1)N1CCOCC1	-9	7	4	·	-3	·	·
COC(=O)c1ccc(C(=O)NC2CCCN(Cc3ccc(Cl)cc3)C2)nc1 (centres undefined)	-17	17	-17	11	-10	·	·
CCOC(=O)c1[nH]c2ccccc2c1NC(=O)NC(C)C	-10	-5	-9	-12	-6	·	·
CCN1C(=O)/C(=C/C=C2/Sc3ccccc3N2CCO)SC1=S	3	43	22	-2	-1	20	25*
O=C(Nc1nccs1)[C@@H]1CCCN1S(=O)(=O)c1ccc(Cl)cc1	-12	32	15	·	-5	·	·
COc1cccc(CNC(=O)CSc2nc(=O)n(Cc3ccncc3)c3c2CCC3)c1	-12	5	-9	·	4	·	·
COc1cc(N=C2C(=O)N3c4c(cccc42)C(C)=CC3(C)C)cc(OC)c1	-15	6	-20	16	-1	·	·
O=C(COC(=O)CCCN1C(=O)c2cccc3cccc(c23)C1=O)Nc1cccc(C(F)(F)F)c1	-29	53	-17	-10	0	·	·
SMILES	CHO parental Ca	OX1R antag-1	OX1R antag-2	GPR7 antagonist	GalR3 antagonist	OX1R Ca confirm	CHO Ca triplic
CCN(c1ccccc1)S(=O)(=O)c1cc(C(=O)Nc2ccc(F)c(F)c2)ccc1F	-2	37	27	-4	-7	38*	9
Cc1oc(-c2cccc3ccccc23)nc1CN1CCN(c2ncnc3ccccc23)CC1	12	30	34	0	-10	20	-10
C=CCSc1nnc(-c2ccc([N+](=O)[O-])cc2)o1	-2	42	-9	-5	-5	·	·
CCn1c(SCC(=O)Nc2sc3c(c2C#N)CCC(C(C)(C)C)C3)nnc1-c1ccco1 (centres undefined)	1	5	-11	-5	-4	·	·
Cc1noc(C)c1COc1ccc(C(=O)OCC(=O)N2c3ccccc3NC(=O)C2(C)C)cc1	-13	16	29	0	-2	47*	5
Cc1ccc(NC(=O)COC(=O)c2cccc(C)c2[N+](=O)[O-])cc1S(=O)(=O)N1CCCCC1	21	4	44*	·	-4	14	9
CCOC(=O)c1cc2c(=O)n3ccccc3nc2n(CCOC)c1=NC(=O)C(C)(C)C	3	43	-27	-3	-2	·	·
O=C1CC(NCc2ccccc2F)C(=O)N1c1ccccc1 (centres undefined)	5	1	43*	-2	-5	-2	-4
O=S(=O)(NCc1ccccc1)c1ccc(NC(=S)NCc2ccco2)cc1	13	-6	30	-3	-5	40*	22
CCCC(OC(=O)CN1C(=O)COc2ccccc21)C(=O)NC1CCCC1 (centres undefined)	-12	10	-15	15	·	·	·
CCOC(=O)C1=CCN(S(=O)(=O)c2ccc(Br)cc2)C1c1cccc(Br)c1 (centres undefined)	·	·	·	·	-5	·	·
CCOC(=O)C1=C(C)NC2=C(C(=O)CC(c3cccs3)C2)C1c1cccs1 (centres undefined)	2	0	-21	0	-3	·	·
Cc1ccc(C)c(NS(=O)(=O)c2cc(C(=O)Nc3cccc(N(C)S(C)(=O)=O)c3)ccc2C)c1	16	34	65*	2	-6	36*	-8
Cc1cc(NS(=O)(=O)c2ccc(NC(=O)c3cnc(Cl)c(Cl)c3)cc2)nc(C)n1	-17	3	-18	·	-6	·	·
Oc1cccc2cnccc12	1	31	-7	-8	-4	·	·
N#CCCn1cc(/C=N/O)c(-c2ccccc2)n1	0	4	-2	-13	-7	·	·
CCNCc1cc(Br)c(OCC(=O)Nc2ccccc2)c(OC)c1	-12	8	-21	6	-2	·	·
Cn1c(=O)c(C(=O)COC(=O)c2cc(C3CC3)nc3ccccc23)c(N)n(Cc2ccccc2)c1=O	-1	59	-3	10	-4	·	·
COc1ccc(Br)cc1C(=O)Nc1cccc(-c2nnc(-c3ccco3)o2)c1	1	5	-13	-4	-1	·	·
Cc1ccc(-n2nnnc2SCn2nnc3ccccc3c2=O)c(C)c1	8	10	42*	-6	-7	12	21
CCCN1C(=O)/C(=C/C=C2\N(CC)c3ccccc3C2(C)C)SC1=S	19	4	37	9	-4	55*	52*
CS(=O)(=O)c1nc(S(=O)(=O)c2ccc(Cl)cc2)c(N2CCOCC2)s1	3	-2	0	-3	0	·	·

Bioassay records from PubChem BioAssay.
